Data on 10 compounds can be found in paper PMC3207261 (European journal of nuclear medicine and molecular imaging, 2010).

For data set [1] the following is noted: cited from earlier work.
Data set [2] in a line: Radiation dose of other ^18F-labeled radioligands. The class given is in vivo. Conditions: approximate effective dose calculated from the reported doses of individual organs.
The format of data set [3] is in vivo, humans.
Data set [4] concerns glutathione S-transferase. Conditions: both in vitro and in vivo, via glutathione S-transferase, ref [16]; cited from earlier work.
A further data set relates to mGluR5. Conditions: late time points; ref [3]; cited from earlier work.
Data set [5] in a line: Radiation absorbed doses by Medical Internal Radiation Dose scheme. It is filed as in vivo, humans. In a few lines:
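Mean residence times of seven subjects were entered for a 70-kg adult male model. Red marrow residence came from the lumbar vertebrae, with all vertebral activity assigned to marrow, × 100/11.7. […] Bladder used the dynamic model with a 2.4-h voiding interval. Maximal injectable activity was derived from dose per MBq against the annual dose limits.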

Data set [6] is described as follows: Residence times of source organs from whole-body imaging. Conditions: mean±SD. It is filed as in vivo, humans. In a few lines: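 Residence time = area under each organ's time–activity curve (fraction of injected activity). Decay correction was removed and recovery correction applied (first-frame body activity vs dose-calibrator value). Area was trapezoidal to end of imaging, then physical decay only to infinity. Right-lung activity was scaled by the lung mass ratio 1:1.87. Organs spanning beds used the timing of their main bed position.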

The nature of data set [7]: Whole-body PET biodistribution after intravenous injection of ^18F-SP203. It is filed as in vivo, humans. In a few lines:
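Seven healthy volunteers (3 female, 4 male) received 141±41 MBq i.v. 2-D dynamic whole-body PET covered seven 15-cm bed positions (head to upper thigh) in 16 frames (15 s–4 min), 300 min total, including three 30-min rest periods. OSEM reconstruction with attenuation and scatter correction. Regions were drawn per coronal slice (high-uptake organs) or on summed slices (low-uptake). Uptake was expressed as % injected activity, mean±SD.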

The mark [8] stands for this setting: ref Communication from R.M. Kessler.

“And” between values parts separate entries of the source, which are not always exact repeats. Equal values may be shown once. “Also recorded” adds a separate entry of the source. Read-outs that look alike come from different tables or passages of the source. Marks after values point to notes of the source that are not given here.

For `N[C@@H](Cc1cc(O)c(O)cc1[18F])C(=O)O` [^18F-FDOPA], in data set [1] (ref [24]), the “Dose to red marrow” value is reported as 10.5 μSv/MBq and the Effective dose is reported as 19.9 μSv/MBq.

Turning to `COC(=O)[C@H]1[C@@H](c2ccc(Cl)cc2)C[C@@H]2CC[C@H]1N2CC[18F]` [^18F-FECNT], in data set [1] (ref [21]), the “Dose to red marrow” value is given as 16.1 μSv/MBq and the Effective dose is 15.8 μSv/MBq.

In the case of `COC(=O)[C@H]1[C@@H](c2ccc(I)cc2)C[C@@H]2CC[C@H]1N2CCC[18F]` [^18F-FPCIT], the “Dose to red marrow” value in data set [1] (ref [25]) was 5.1 μSv/MBq. For the same compound, the Effective dose in data set [2] (ref [25]) is ~8.6^a μSv/MBq.

For the compound `C=CCN1CCC[C@H]1CNC(=O)c1cc(CCC[18F])cc(OC)c1OC` [^18F-Fallypride], in data set [1] (setting [8]), the “Dose to red marrow” value is reported as 19.5 μSv/MBq and the Effective dose is 21.1 μSv/MBq.

On to `Fc1ncccc1OC[C@@H]1CCN1` [^18F-Fluoro-A-85380], for which, in data set [1] (ref [23]), the “Dose to red marrow” value is given as 14.1 μSv/MBq and the Effective dose was 23.7 μSv/MBq.

On to `C[C@]12CCC(=O)C[C@@H]1CC[C@@H]1[C@@H]2CC[C@]2(C)[C@@H](O)[C@@H]([18F])C[C@@H]12` [^18F-Fluorodihydrotestosterone], for which the “Dose to red marrow” value in data set [1] (ref [20]) is given as 18.7 μSv/MBq. The Effective dose in data set [2] (ref [20]) is given as ~12.5^a μSv/MBq.

With `Cc1cn([C@H]2C[C@H]([18F])[C@@H](CO)O2)c(=O)[nH]c1=O` [^18F-Fluorothymidine], in data set [1] (ref [19]), the “Dose to red marrow” value is on record as 24.0 μSv/MBq. In data set [2] (ref [19]), the Effective dose is ~15.5^a μSv/MBq.

As to `CNc1ccc(-c2nc3ccc(O)cc3s2)cc1[18F]` [^18F-GE067], in data set [1] (ref [22]), the “Dose to red marrow” value is listed as 15.3 μSv/MBq and the Effective dose is on record as 33.8 μSv/MBq.

As for `N#Cc1cc(F)cc(C#Cc2csc(C[18F])n2)c1` [^18F-SP203, 3-fluoro-5-(2-(2-^18F-(fluoromethyl)-thiazol-4-yl)ethynyl)benzonitrile], in data set [3] (141±41 MBq (1.9±1.0 nmol SP203) i.v., subject reports, ECG, blood pressure, pulse rate, respiration rate), the “Pharmacological effects during the 5-h scan” value was “no pharmacological effects”. The “Effects in blood and urine tests” value in data set [3] (acquired 7 to 24 h after radioligand injection) was “no effects were noted”. Besides, in data set [4], the “Defluorination in rat brain” value is on record as “defluorinated”. For the same compound, the “Radioactivity in the skull in human brain imaging” value with mGluR5 is “moderate uptake of radioactivity in the skull; also recorded: moderate amount of radioactivity accumulation in the skull”. Moreover, the “Maximal injectable activity per year” value in data set [5] (Europe, effective dose limit 10 mSv per year) is given as “no more than 562 MBq”. In addition, in data set [5], the “Radiation dose, brain” value is reported as 127.0 mrem/mCi. Also, the “Radiation dose, brain” value in data set [5] (standard reference man) is reported as 34.5 μSv/MBq. In data set [6] (brain, seven subjects), the “Residence time, brain” value was 0.192 h and 0.192 ± 0.048 h. Besides, the “Residence time, gallbladder” value in data set [6] (gallbladder, seven subjects) is 0.018 h and 0.018 ± 0.009 h. For the same compound, in data set [6] (heart, seven subjects), the “Residence time, heart” value is 0.024 h and 0.024 ± 0.008 h. Moreover, the “Residence time, kidney” value in data set [6] (kidney, seven subjects) came out at 0.037 ± 0.004 h. Also, the “Residence time, liver” value in data set [6] (liver, seven subjects) is 0.091 h and 0.091 ± 0.015 h. In data set [6] (lungs, seven subjects), the “Residence time, lungs” value was 0.065 h and 0.065 ± 0.017 h. For the same compound, the “Residence time, red marrow” value in data set [6] (red marrow (from lumbar vertebrae x 100/11.7)) was 0.307 h and 0.307 ± 0.063 h. Besides, in data set [6] (remainder of body), the “Residence time, remainder of body” value stood at 1.585 ± 0.147 h. Besides, the “Residence time, spleen” value in data set [6] (spleen, seven subjects) was 0.014 h and 0.014 ± 0.004 h. Also, the “Time of peak uptake in brain, kidneys, lungs, heart and spleen” value in data set [7] (after injection) is reported as at most 8 min. The “Distribution of radioactivity in the skeleton” value in data set [7] (bone structures with vs without red marrow) is “most of the radioactivity was in bone structures that contain red marrow and not in those without red marrow; also recorded: the majority of activity in the human skeleton was in the red marrow rather than in bone itself; also recorded: most of the radioactivity was in bone structures that contain red marrow and not in bones without red marrow”. The “Peak uptake in brain” value in data set [7] (brain, seven healthy humans, i.v.) is given as 11 % of injected activity. Moreover, in data set [7] (gallbladder), the “Radioactivity accumulated in gallbladder (asymptote / maximum)” value is 0.9 % of injected activity and the “Time to reach asymptote / maximum in gallbladder” value is at most 100 min. Also, the “Peak uptake in heart” value in data set [7] (heart) is 3.4 % of injected activity. Moreover, the Defluorination in humans entry in data set [7] (judged from distribution of radioactivity in bone structures with various proportions of bone and red marrow) was “undergoes little defluorination”. The “Peak uptake in liver” value in data set [7] (liver, seven healthy humans, i.v.) is reported as 12.8±3.4 % of injected activity. Further, the “Peak uptake in lungs” value in data set [7] (lungs) was 4.7 % of injected activity and 4.7±1.5 % of injected activity. Besides, in data set [7] (red marrow), the “Radioactivity accumulated in red marrow (asymptote)” value is 14 % of injected activity and the “Time to reach asymptote in red marrow” value is at most 100 min.

Turning to `FC(F)(F)c1nnnn1-c1ccc(OC[18F])c(CN[C@H]2CCCN[C@H]2c2ccccc2)c1` [^18F-SPARQ], in data set [1] (ref [7]), the “Dose to red marrow” value is given as 15.8 μSv/MBq and the Effective dose is 29.3 μSv/MBq.
